ChEMBL document CHEMBL1157810, “Synthesis and evaluation of nitric oxide-releasing derivatives of farnesylthiosalicylic acid as anti-tumor agents” (Bioorg Med Chem, 2010)
Activity calls are given as the source filed them. The rule behind the calls is not given here.

Key:
[1] = tested on: SGC-7901; test: Induction of NO production in human SGC7901 cells at 100 uM after 30 to 300 mins by Griess assay; format: functional, cell-based
How it was run: (§1)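 Cells treated with compound at 100 µM. Nitrate/nitrite in cell lysates measured by Griess reaction at 540 nm over 30–300 min and quantified from a sodium nitrate standard curve. Diluent-treated cells gave background. Reported values are means of two experiments at 240 min post-treatment.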

[2] = tested on: MDA-MB-231; test: Induction of NO production in human MDA-MB-231 cells at 100 uM after 30 to 300 mins by Griess assay; format: functional, cell-based; how it was run: as §1
[3] = tested on: U-251; test: Induction of NO production in human U251 cells at 100 uM after 30 to 300 mins by Griess assay; format: functional, cell-based; how it was run: as §1
[4] = tested on: MCF7; test: Induction of NO production in human MCF7 cells at 100 uM after 30 to 300 mins by Griess assay; format: functional, cell-based; how it was run: as §1
[5] = tested on: U-87MG ATCC; test: Induction of NO production in human U87 cells at 100 uM after 30 to 300 mins by Griess assay; format: functional, cell-based; how it was run: as §1
[6] = tested on: SGC-7901; test: Cytotoxicity against human SGC7901 cells after 48 hrs by MTT assay; format: functional, cell-based; details: SGC-7901, 48 h
How it was run: (§2)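 Cells at 5–10 × 10³/well grown overnight in RPMI-1640, then exposed in triplicate to a concentration series for 48 h. MTT (1 mg/mL) added for the final 4 h, formazan dissolved in DMSO, read at 570 nm against 595 nm reference. Untreated cells served as negative control, 1% Triton-treated cells as positive control. Inhibition calculated relative to negative-control OD. IC50 taken as concentration giving 50% growth inhibition.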

[7] = tested on: MCF7; test: Cytotoxicity against human MCF7 cells after 48 hrs by MTT assay; format: functional, cell-based; details: MCF7, 48 h; how it was run: as §2
[8] = tested on: MDA-MB-231; test: Cytotoxicity against human MDA-MB-231 cells after 48 hrs by MTT assay; format: functional, cell-based; details: MDA-MB-231, 48 h; how it was run: as §2
[9] = tested on: U-251; test: Cytotoxicity against human U251 cells after 48 hrs by MTT assay; format: functional, cell-based; details: U-251, 48 h; how it was run: as §2
[10] = Cytotoxicity against human U87 cells after 48 hrs by MTT assay; format: functional, cell-based, U-87MG ATCC; details: U-87 MG; how it was run: as §2
[11] = tested on: MDA-MB-231; test: Ratio of IC50 for sorafenib to IC50 for drug for cytotoxicity against human MDA-MB-231 cells after 48 hrs by MTT assay; format: functional
[12] = tested on: MDA-MB-231; test: Ratio of IC50 for FTA to IC50 for drug for cytotoxicity against human MDA-MB-231 cells after 48 hrs by MTT assay; format: functional
[13] = tested on: MDA-MB-231; test: Inhibition of Ras activation in human MDA-MB-231 cells assessed as reduction in phosphorylated Akt levels at 5 uM after 8 hrs by Western blot; format: cell-based
How it was run: (§3)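 MDA-MB-231 cells at 1.5 × 10⁵/mL exposed to 1 or 5 µM compound or vehicle for 8 h, then harvested and lysed. Lysates resolved by SDS–PAGE and immunoblotted with antibodies to phospho-Akt (Ser473), phospho-ERK (Thr202/Tyr204), phospho-Raf (Ser259), total Akt, total ERK and β-actin. Detection by HRP-conjugated secondary antibodies and enhanced chemiluminescence. Blots representative of two experiments.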

[14] = tested on: MDA-MB-231; test: Inhibition of Ras activation in human MDA-MB-231 cells assessed as reduction in phosphorylated ERK levels at 5 uM after 8 hrs by Western blot; format: cell-based; how it was run: as §3
[15] = tested on: MDA-MB-231; test: Inhibition of Ras activation in human MDA-MB-231 cells assessed as reduction in phosphorylated Raf levels at 5 uM after 8 hrs by Western blot; format: cell-based; how it was run: as §3
[16] = tested on: MDA-MB-231; test: Induction of NO production in human MDA-MB-231 cells at 100 uM after 30 to 300 mins by Griess assay in presence of hemoglobin; format: functional, cell-based
How it was run: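 MDA-MB-231 cells (5 × 10⁶/well) were treated in triplicate with 100 µM compound […], harvested and lysed. Lysates were mixed with Griess reagent for 30–300 min and absorbance read at 540 nm. Nitrate/nitrite was quantified against a sodium nitrate standard curve, with diluent-treated cells as background.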

[17] = tested on: MDA-MB-231; test: Cytotoxicity against human MDA-MB-231 cells after 24 hrs by MTT assay in presence of hemoglobin

Structure (SMILES) | Activity [1] | Activity [2] | Activity [3] | Activity [4] | Activity [5] | IC50 [6] [µM] | IC50 [7] [µM] | IC50 [8] [µM] | IC50 [9] [µM] | IC50 [10] [µM] | Ratio IC50 [11] | Ratio IC50 [12] | Activity [13] | Activity [14] | Activity [15] | Activity [16] | Activity [17]
CC(C)=CCC/C(C)=C/CC/C(C)=C/CSc1ccccc1C(=O)NCC(=O)OCC#CCOc1no[n+]([O-])c1S(=O)(=O)c1ccccc1 | Active | Active | Active | Active | Active | 11.4 | 6.91 | 7.23 | 11.7 | 14.8 |  |  |  |  |  |  | 
CC(C)=CCC/C(C)=C/CC/C(C)=C/CSc1ccccc1C(=O)NCC(=O)OC(C)CCOc1no[n+]([O-])c1S(=O)(=O)c1ccccc1 (stereo not drawn) |  |  |  |  |  | 11.9 | 9.11 | 7.26 | 10.8 | 15.3 |  |  |  |  |  |  | 
CC(C)=CCC/C(C)=C/CC/C(C)=C/CSc1ccccc1C(=O)N1CCC[C@H]1C(=O)OC(C)CCOc1no[n+]([O-])c1S(=O)(=O)c1ccccc1 (stereo partly drawn) |  |  |  |  |  | 13.9 | 6.5 | 1.54 | 7.93 | 8.47 |  |  |  |  |  |  | 
CC(C)=CCC/C(C)=C/CC/C(C)=C/CSc1ccccc1C(=O)NCC(=O)OCCCCOc1no[n+]([O-])c1S(=O)(=O)c1ccccc1 |  |  |  |  |  | > 50 | 25.1 | 9.99 | 28.2 | > 50 |  |  |  |  |  |  | 
CNC(=O)c1cc(Oc2ccc(NC(=O)Nc3ccc(Cl)c(C(F)(F)F)c3)cc2)ccn1 [SORAFENIB] |  |  |  |  |  | 10.4 | 8.83 | 4.77 | 24.7 | 21.1 |  |  |  |  |  |  | 
CC(C)=CCC/C(C)=C/CC/C(C)=C/CSc1ccccc1C(=O)N[C@@H](C)C(=O)OCC#CCOc1no[n+]([O-])c1S(=O)(=O)c1ccccc1 |  |  |  |  |  | 11.4 | 5.03 | 1.01 | 7.31 | 5.18 |  |  |  |  |  |  | 
CC(C)=CCC/C(C)=C/CC/C(C)=C/CSc1ccccc1C(=O)N[C@@H](Cc1ccccc1)C(=O)OCCCCOc1no[n+]([O-])c1S(=O)(=O)c1ccccc1 |  |  |  |  |  | > 50 | > 50 | > 50 | > 50 | > 50 |  |  |  |  |  |  | 
O=S(=O)(c1ccccc1)c1c(OCCOCCO)no[n+]1[O-] |  |  |  |  |  |  |  | 20.5 |  |  |  |  |  |  |  |  | 
CC(C)=CCC/C(C)=C/CC/C(C)=C/CSc1ccccc1C(=O)N[C@@H](C)C(=O)OC(C)CCOc1no[n+]([O-])c1S(=O)(=O)c1ccccc1 (stereo partly drawn) |  |  |  |  |  | > 50 | 11.1 | 5.05 | 15.3 | 20.4 |  |  |  |  |  |  | 
CC(C)=CCC/C(C)=C/CC/C(C)=C/CSc1ccccc1C(=O)N[C@@H](C)C(=O)OCCCCOc1no[n+]([O-])c1S(=O)(=O)c1ccccc1 |  |  |  |  |  | 44.6 | 8.68 | > 50 | 7.95 | 26.4 |  |  |  |  |  |  | 
CC(C)=CCC/C(C)=C/CC/C(C)=C/CSc1ccccc1C(=O)N1CCC[C@H]1C(=O)OCCCCOc1no[n+]([O-])c1S(=O)(=O)c1ccccc1 |  |  |  |  |  | 22.5 | 7.47 | 3.14 | 6.99 | 9 |  |  |  |  |  |  | 
CC(C)=CCC/C(C)=C/CC/C(C)=C/CSc1ccccc1C(=O)N1CCC[C@H]1C(=O)OCC#CCOc1no[n+]([O-])c1S(=O)(=O)c1ccccc1 | Active | Active | Active | Active | Active | 7.35 | 5.49 | 1.07 | 3.56 | 13.5 | 4 | 50 |  |  |  |  | 
CC(C)=CCC/C(C)=C/CC/C(C)=C/CSc1ccccc1C(=O)N1CCC[C@H]1C(=O)OCCOCCOc1no[n+]([O-])c1S(=O)(=O)c1ccccc1 | Active | Active | Active | Active | Active | 7.86 | 8.77 | 3.16 | 4.83 | 12.9 |  |  |  |  |  |  | 
CC(C)=CCC/C(C)=C/CC/C(C)=C/CSc1ccccc1C(=O)NCC(=O)OCCOCCOc1no[n+]([O-])c1S(=O)(=O)c1ccccc1 | Active | Active | Active | Active | Active | 19.5 | 6.59 | 2.41 | 8.58 | 7.34 |  |  |  |  |  |  | 
CC(C)=CCC/C(C)=C/CC/C(C)=C/CSc1ccccc1C(=O)O [SALIRASIB] |  |  |  |  |  | 37.7 | 46.8 | 51.2 | 46.9 | 54 |  |  | inactive | inactive | inactive |  | 
CC(C)=CCC/C(C)=C/CC/C(C)=C/CSc1ccccc1C(=O)N[C@@H](Cc1ccccc1)C(=O)OCCOCCOc1no[n+]([O-])c1S(=O)(=O)c1ccccc1 |  |  |  |  |  | > 50 | > 50 | > 50 | > 50 | > 50 |  |  |  |  |  |  | 
O=S(=O)(c1ccccc1)c1c(OCCCCO)no[n+]1[O-] |  |  |  |  |  |  |  | 9.87 |  |  |  |  |  |  |  |  | 
CC(C)=CCC/C(C)=C/CC/C(C)=C/CSc1ccccc1C(=O)N[C@@H](Cc1ccccc1)C(=O)OCC#CCOc1no[n+]([O-])c1S(=O)(=O)c1ccccc1 |  |  |  |  |  | > 50 | > 50 | > 50 | > 50 | > 50 |  |  |  |  |  |  | 
CC(C)=CCC/C(C)=C/CC/C(C)=C/CSc1ccccc1C(=O)N[C@@H](C)C(=O)OCCOCCOc1no[n+]([O-])c1S(=O)(=O)c1ccccc1 | Active | Active | Active | Active | Active | 11.3 | 7.68 | 4.21 | 8.04 | 18.1 |  |  | Active | Active | Active | inactive | inactive
O=S(=O)(c1ccccc1)c1c(OCC#CCO)no[n+]1[O-] |  |  |  |  |  |  |  | 6.97 |  |  |  |  |  |  |  |  | 
CC(C)=CCC/C(C)=C/CC/C(C)=C/CSc1ccccc1C(=O)N[C@@H](Cc1ccccc1)C(=O)OC(C)CCOc1no[n+]([O-])c1S(=O)(=O)c1ccccc1 (stereo partly drawn) | Active | Active | Active | Active | Active | > 50 | > 50 | > 50 | > 50 | > 50 |  |  |  |  |  |  | 
